Data set [1] is described as follows: Selectivity index, ratio of CC50 for human MT4 cells to IC50 for HIV1 3B. The format is functional. The method, boiled down: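 Ratio CC50/IC50. CC50 comes from MTT viability of uninfected MT-4 cells, and IC50 from MTT protection of HIV-1-infected MT-4 cells (MOI 0.02). Both were read after 4 days at 37 °C in parallel assays.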
Data set [2] can be described thus: Cytotoxicity against human MT4 cells by MTT assay. The format is cell-based. In short, it runs like this:
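Uninfected MT-4 cells run in parallel with the antiviral plates, with serial compound dilutions from DMSO stocks (50 mM or higher), for 4 days at 37 °C. Viability read by MTT. CC50 is the concentration that lowers viability of uninfected cells by 50%.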
(In general: Tetrazolium dyes change colour on reduction, which living cells bring about.)

Data set [3] relates to Human immunodeficiency virus 2. Nature of the data set: Antiviral activity against HIV2 ROD infected in human MT4 cells assessed as inhibition of virus-induced cytopathic effect after 4 days by MTT assay. The format is functional, organism-based. To be noted: Human immunodeficiency virus 2, ROD, MT4, 96 h. In short, it runs like this: (§1)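 MT-4 cells at 1 × 10^5 cells/mL infected at MOI 0.02 (virus stocks titrated in MT-4, as CCID50), then put at once into wells with serial compound dilutions (DMSO stocks, 50 mM or higher). Incubation 4 days, 37 °C. Viable cells counted by MTT. IC50 taken as concentration protecting 50% of infected cells.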

Data set [4] concerns Human immunodeficiency virus 1. Nature of the data set: Antiviral activity against HIV1 3B infected in human MT4 cells assessed as inhibition of virus-induced cytopathic effect after 4 days by MTT assay. The format is functional, organism-based. The following applies: Human immunodeficiency virus 1, 3B, MT4, 96 h. The method, boiled down:
as §1
For orientation: Protection from cytopathic effect is a common read-out in antiviral testing.

The values below come from ChEMBL document CHEMBL1138559, “Synthesis and in vitro anti-HIV evaluation of a new series of 6-arylmethyl-substituted S-DABOs as potential non-nucleoside HIV-1 reverse transcriptase inhibitors” (Eur J Med Chem, 2009).

Where only a bound is given, the exact number is not on record here.

A word on the CC50: it is the concentration giving 50% cytotoxicity. A higher CC50 goes with better tolerance by the cells. One may read the IC50 as the concentration that inhibits the measured activity by half. Consider `COc1ccc(CSc2nc(Cc3cc(C)cc(C)c3)c(C)c(=O)[nH]2)cc1`, for which the “Ratio CC50/IC50” value in data set [1] is reported as above 299. In data set [2], this compound came in with a CC50 above 329 µM. Besides, the IC50 was above 329 µM in data set [3] and 1.1 µM in data set [4].
Regarding `Cc1c(Cc2cccc(Br)c2)nc(SCc2ccc([N+](=O)[O-])cc2)[nH]c1=O`, in data set [1], the “Ratio CC50/IC50” value is recorded as above 20. Besides, the CC50 in data set [2] was above 280 µM. For the same compound, the IC50 in data set [3] was above 280 µM; in data set [4], 14.2 µM.
Regarding `CCc1c(Cc2cccc(Br)c2)nc(SCc2ccc(OC)cc2)[nH]c1=O`, the “Ratio CC50/IC50” value in data set [1] is 718. This compound also yielded a CC50 in data set [2] of 201 µM. For the same compound, the values for the IC50 in data set [3] and in data set [4] were above 201 µM and 0.28 µM, respectively.
Taken in the same sequence, the figures for `Cc1cc(C)cc(Cc2nc(SCc3ccc([N+](=O)[O-])cc3)[nH]c(=O)c2C)c1` were above 58, above 316 µM, above 316 µM and 5.46 µM.
As to `CCc1c(Cc2cc(C(F)(F)F)cc(C(F)(F)F)c2)nc(SCc2ccc([N+](=O)[O-])cc2)[nH]c1=O`, in data set [2], the CC50 was above 242 µM. In addition, the IC50 in data set [3] and in data set [4] was above 242 µM in each case.
In data set [2], `CCc1c(Cc2ccc(Br)cc2)nc(SCc2ccc(OC)cc2)[nH]c1=O` displayed a CC50 above 281 µM. Also, the IC50 in data set [3] and in data set [4] was above 281 µM in each case.
As to `COc1ccc(CSc2nc(Cc3ccc(-c4ccccc4)cc3)c(C)c(=O)[nH]2)cc1`, the “Ratio CC50/IC50” value in data set [1] is recorded as below 1. This compound returned a CC50 in data set [2] of 100 µM. Also, the IC50 in data set [3] and in data set [4] was above 100 µM in each case.
In the case of `COc1ccc(CSc2nc(Cc3cccc(Br)c3)c(C)c(=O)[nH]2)cc1`, the “Ratio CC50/IC50” value in data set [1] was above 45. The same compound displayed a CC50 in data set [2] above 290 µM. Besides, the IC50 was above 290 µM in data set [3] and 6.42 µM in data set [4].
Consider `CCc1c(Cc2ccccc2Br)nc(SCc2ccc([N+](=O)[O-])cc2)[nH]c1=O`, for which the “Ratio CC50/IC50” value in data set [1] was above 368. For the same compound, the CC50 in data set [2] was above 272 µM. Further, the IC50 in data set [3] is above 272 µM; in data set [4], 0.74 µM.
With `CCc1c(Cc2cc(C(F)(F)F)cc(C(F)(F)F)c2)nc(SCc2ccc(OC)cc2)[nH]c1=O`, the “Ratio CC50/IC50” value in data set [1] is listed as “<=26”. The compound also had a CC50 in data set [2] above 249 µM. Further, the IC50 in data set [3] was above 249 µM; in data set [4] it was at least 9.47 µM.
Regarding `CCc1c(Cc2c(Cl)cccc2Cl)nc(SCc2ccc(OC)cc2)[nH]c1=O`, the “Ratio CC50/IC50” value in data set [1] is recorded as above 1793. In data set [2], this compound had a CC50 above 287 µM. Besides, the IC50 in data set [3] was above 287 µM; in data set [4], 0.16 µM.
As for `CCc1c(Cc2cccc3ccccc23)nc(SCc2ccc(OC)cc2)[nH]c1=O`, in data set [1], the “Ratio CC50/IC50” value stood at 198. In data set [2], this compound had a CC50 of 261 µM. Further, the IC50 is above 227 µM in data set [3] and 1.32 µM in data set [4].
Consider `O=c1[nH]cnc2c1ncn2[C@H]1CC[C@@H](CO)O1` [DIDANOSINE], for which, in data set [1], the “Ratio CC50/IC50” value is on record as “>=98”. The compound also gave a CC50 in data set [2] of at least 529 µM. In addition, the IC50 in data set [3] came to 2.71 µM; in data set [4], 5.37 µM.
For `CCc1c(Cc2ccc(-c3ccccc3)cc2)nc(SCc2ccc(OC)cc2)[nH]c1=O`, the “Ratio CC50/IC50” value in data set [1] is below 1. Further, the CC50 in data set [2] turned out to be 194 µM. Moreover, the IC50 in data set [3] and in data set [4] was above 194 µM throughout.
With `CCc1c(Cc2cc(C)cc(C)c2)nc(SCc2ccc([N+](=O)[O-])cc2)[nH]c1=O`, the “Ratio CC50/IC50” value in data set [1] is reported as above 1906. In data set [2], this compound gave a CC50 above 305 µM. Also, the IC50 is above 305 µM in data set [3] and 0.16 µM in data set [4].
`COc1ccc(CSc2nc(Cc3ccc(Br)cc3)c(C)c(=O)[nH]2)cc1`: the CC50 in data set [2] was above 290 µM. Besides, the IC50 in data set [3] and in data set [4] was above 290 µM in each case.
Consider `CCc1c(Cc2cccc(Br)c2)nc(SCc2ccc([N+](=O)[O-])cc2)[nH]c1=O`, for which the “Ratio CC50/IC50” value in data set [1] worked out at 139.6. Further, the CC50 in data set [2] was 187 µM. The IC50 in data set [3] is above 187 µM; in data set [4] it was 1.34 µM.
`CCc1c(Cc2cc(C)cc(C)c2)nc(SCc2ccc(OC)cc2)[nH]c1=O`: the “Ratio CC50/IC50” value in data set [1] was above 2642. In data set [2], this compound yielded a CC50 above 317 µM. Moreover, the values for the IC50 in data set [3] and in data set [4] were above 317 µM and 0.12 µM, respectively.
`Cc1c(Sc2ccccc2)n(COCCO)c(=O)[nH]c1=O` [HEPT]: the “Ratio CC50/IC50” value in data set [1] was found to be 79. In addition, in data set [2], the CC50 was at most 399 µM. Moreover, the values for the IC50 in data set [3] and in data set [4] were above 405 µM and 5.06 µM, respectively.
`COc1ccc(CSc2nc(Cc3cc(C(F)(F)F)cc(C(F)(F)F)c3)c(C)c(=O)[nH]2)cc1` had a CC50 in data set [2] above 256 µM. Further, the IC50 in data set [3] and in data set [4] was above 256 µM each time.
With `Cc1c(Cc2ccccc2Br)nc(SCc2ccc([N+](=O)[O-])cc2)[nH]c1=O`, in data set [1], the “Ratio CC50/IC50” value was “>=168”. Further, the CC50 in data set [2] was at least 246 µM. Moreover, the IC50 is above 246 µM in data set [3] and 1.46 µM in data set [4].
For `CCc1c(Cc2cc(C)cc(C)c2)nc(SCc2ccccc2)[nH]c1=O`, the “Ratio CC50/IC50” value in data set [1] was above 361. Further, the CC50 in data set [2] is above 343 µM. Further, the IC50 in data set [3] was above 343 µM; in data set [4], 0.95 µM.
With `COc1ccc(CSc2nc(Cc3cccc4ccccc34)c(C(C)C)c(=O)[nH]2)cc1`, the “Ratio CC50/IC50” value in data set [1] came out at 178. The same compound gave a CC50 in data set [2] of 37.4 µM. The values for the IC50 in data set [3] and in data set [4] were above 37.4 µM and 0.21 µM, respectively.
Taken in the same sequence, the figures for `CCc1c(Cc2ccccc2Br)nc(SCc2ccc(OC)cc2)[nH]c1=O` were 717, 165 µM, above 165 µM and 0.23 µM.
Take `Cc1c(Cc2cc(C(F)(F)F)cc(C(F)(F)F)c2)nc(SCc2ccc([N+](=O)[O-])cc2)[nH]c1=O`: the CC50 in data set [2] was above 248 µM. Further, the 50% inhibitory concentration (IC50) in data set [3] and in data set [4] was above 248 µM in each case.
On to `COc1ccc(CSc2nc(Cc3ccccc3Br)c(C)c(=O)[nH]2)cc1`, for which, in data set [1], the “Ratio CC50/IC50” value turned out to be 172. In data set [2], this compound yielded a CC50 of 179 µM. Besides, the values for the IC50 in data set [3] and in data set [4] were above 179 µM and 1.04 µM, respectively.
Taken in the same sequence, the figures for `CCc1c(Cc2c(Cl)cccc2Cl)nc(SCc2ccc([N+](=O)[O-])cc2)[nH]c1=O` were above 772, above 278 µM, above 278 µM and 0.36 µM.
